Laboratory results taken from ChEMBL document CHEMBL5705905, “Pharmacological targeting of kinases MST1 and MST2 augments tissue repair and regeneration” (Sci Transl Med, 2016).
Activity calls are given as the source filed them. The calls are words filed in the database; no cut-off is given here.

How the values were obtained:
[1] = target: Dual serine/threonine and tyrosine protein kinase (Homo sapiens) (UniProt Q6XUX3); assay: Inhibition of RIPK5 (unknown origin) assessed as remaining activity at 1 uM by Kinome scan method relative to control
HepG2 = assay: Inhibition of Flag-tagged MST1 D109A mutant (unknown origin) in human HepG2 cells assessed as MOB1 phosphorylation level at 3 uM by immunoblot analysis; assay type: cell-based
[2] = target: Serine/threonine-protein kinase B-raf (Homo sapiens) (UniProt P15056); assay: Inhibition of BRAF (unknown origin) assessed as remaining activity at 1 uM by Kinome scan method relative to control
Procedure, shortened: (§1)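 Active-site-dependent competition-binding (KINOMEscan) panel of 468 kinases, test compound at 1 μM (from a 10 mM DMSO stock). Read-out is ctrl% = (test signal − positive control signal)/(negative control signal − positive control signal) × 100. DMSO is the negative control (100%) and a control compound is the positive control (0%). Lower ctrl% means tighter binding.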

[3] = target: Calcium-dependent protein kinase 1 (Plasmodium falciparum) (UniProt P62344); assay: Inhibition of Plasmodium falciparum CDPK1 assessed as remaining activity at 1 uM by Kinome scan method relative to control
[4] = target: Receptor-interacting serine/threonine-protein kinase 2 (Homo sapiens) (UniProt O43353); assay: Inhibition of RIPK2 (unknown origin) assessed as remaining activity at 1 uM by Kinome scan method relative to control
[5] = target: Activin receptor type-2A (Homo sapiens) (UniProt P27037); assay: Inhibition of ACVR2A (unknown origin) assessed as remaining activity at 1 uM by Kinome scan method relative to control; procedure, shortened: as §1
[6] = system: Tyrosine-protein kinase ABL1 (Homo sapiens), P00519 [Q252H]; assay: Inhibition of ABL1 Q252H mutant (unknown origin) assessed as remaining activity at 1 uM by Kinome scan method relative to control; procedure, shortened: as §1
Homo sapiens = organism: Homo sapiens; assay: Inhibition of recombinant His-tagged full-length MST1 D109A mutant (unknown origin) expressing in Escherichia coli assessed as GST-tagged MOB1 phosphorylation level at 0.01 to 1 uM incubated for 15 min by immunoblot analysis; conditions: dose 0.01-1 µM
[7] = target: 3-phosphoinositide-dependent protein kinase 1 (Homo sapiens) (UniProt O15530); assay: Inhibition of PDPK1 (unknown origin) assessed as remaining activity at 1 uM by Kinome scan method relative to control
[8] = target: Ephrin type-A receptor 5 (Homo sapiens) (UniProt P54756); assay: Inhibition of EPHA5 (unknown origin) assessed as remaining activity at 1 uM by Kinome scan method relative to control
[9] = target: Cyclin-dependent kinase 11B (Homo sapiens) (UniProt P21127); assay: Inhibition of CDC2L1 (unknown origin) assessed as remaining activity at 1 uM by Kinome scan method relative to control
Procedure, shortened: (§2)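 Active-site-dependent competition-binding profiling (KINOMEscan) at 1 μM against a 468-kinase panel; compound supplied from a 10 mM DMSO stock. Read-out is ctrl% = (test signal − positive control signal)/(negative control signal − positive control signal) × 100. DMSO is the negative control (100%) and a control compound the positive control (0%). Lower ctrl% means tighter binding.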

[10] = Tmax in male Sprague-Dawley rat at 5 mg/kg, iv measured for 24 hrs by LC-MS/MS analysis; assay type: ADME, organism-based; conditions: in vivo
[11] = target: Testis-specific serine/threonine-protein kinase 1 (Homo sapiens) (UniProt Q9BXA7); assay: Inhibition of TSSK1B (unknown origin) assessed as remaining activity at 1 uM by Kinome scan method relative to control
[12] = target: Serine/threonine-protein kinase 10 (Homo sapiens) (UniProt O94804); assay: Inhibition of LOK (unknown origin) assessed as remaining activity at 1 uM by Kinome scan method relative to control
[13] = target: RAC-beta serine/threonine-protein kinase (Homo sapiens) (UniProt P31751); assay: Inhibition of AKT2 (unknown origin) assessed as remaining activity at 1 uM by Kinome scan method relative to control; procedure, shortened: as §1
[14] = target: Serine/threonine-protein kinase TNNI3K (Homo sapiens) (UniProt Q59H18); assay: Inhibition of TNNI3K (unknown origin) assessed as remaining activity at 1 uM by Kinome scan method relative to control
[15] = target: Dual specificity tyrosine-phosphorylation-regulated kinase 2 (Homo sapiens) (UniProt Q92630); assay: Inhibition of DYRK2 (unknown origin) assessed as remaining activity at 1 uM by Kinome scan method relative to control
[16] = target: Serine/threonine-protein kinase MAK (Homo sapiens) (UniProt P20794); assay: Inhibition of MAK (unknown origin) assessed as remaining activity at 1 uM by Kinome scan method relative to control
[17] = target: Citron Rho-interacting kinase (Homo sapiens) (UniProt O14578); assay: Inhibition of CIT (unknown origin) assessed as remaining activity at 1 uM by Kinome scan method relative to control; procedure, shortened: as §2
[18] = target: T1, Serine/threonine-protein kinase 3 (Homo sapiens, UniProt Q13188)
T1 sequence (Q13188 whole entry): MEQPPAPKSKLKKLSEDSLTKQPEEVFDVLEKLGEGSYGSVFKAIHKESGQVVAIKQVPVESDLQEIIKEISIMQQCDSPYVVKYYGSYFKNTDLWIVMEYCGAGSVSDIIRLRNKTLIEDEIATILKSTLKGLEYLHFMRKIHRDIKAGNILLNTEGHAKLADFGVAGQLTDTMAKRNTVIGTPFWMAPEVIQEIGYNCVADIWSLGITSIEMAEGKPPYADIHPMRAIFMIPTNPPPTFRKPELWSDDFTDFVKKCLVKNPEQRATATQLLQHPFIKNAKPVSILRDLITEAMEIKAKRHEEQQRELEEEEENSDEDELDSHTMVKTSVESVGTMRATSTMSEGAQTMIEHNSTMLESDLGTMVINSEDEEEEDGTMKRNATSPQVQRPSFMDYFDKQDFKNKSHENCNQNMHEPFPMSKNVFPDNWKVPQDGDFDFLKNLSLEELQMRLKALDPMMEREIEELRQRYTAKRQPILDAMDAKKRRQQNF

[19] = target: Serine/threonine-protein kinase ULK2 (Homo sapiens, UniProt Q8IYT8); assay: Binding affinity to ULK2 (unknown origin) assessed as dissociation constant
Aurora kinase B = Aurora kinase B (Homo sapiens, UniProt Q96GD4); assay: Binding affinity to AURKB (unknown origin) assessed as dissociation constant
[20] = target: Serine/threonine-protein kinase NLK (Homo sapiens) (UniProt Q9UBE8); assay: Inhibition of NLK (unknown origin) assessed as remaining activity at 1 uM by Kinome scan method relative to control
[21] = target: Serine/threonine-protein kinase SIK3 (Homo sapiens) (UniProt Q9Y2K2); assay: Inhibition of QSK (unknown origin) assessed as remaining activity at 1 uM by Kinome scan method relative to control
[22] = target: Serine/threonine-protein kinase haspin (Homo sapiens) (UniProt Q8TF76); assay: Inhibition of HASPIN (unknown origin) assessed as remaining activity at 1 uM by Kinome scan method relative to control

Serine/threonine-protein kinase NLK (Homo sapiens), sequence (Q9UBE8 whole entry): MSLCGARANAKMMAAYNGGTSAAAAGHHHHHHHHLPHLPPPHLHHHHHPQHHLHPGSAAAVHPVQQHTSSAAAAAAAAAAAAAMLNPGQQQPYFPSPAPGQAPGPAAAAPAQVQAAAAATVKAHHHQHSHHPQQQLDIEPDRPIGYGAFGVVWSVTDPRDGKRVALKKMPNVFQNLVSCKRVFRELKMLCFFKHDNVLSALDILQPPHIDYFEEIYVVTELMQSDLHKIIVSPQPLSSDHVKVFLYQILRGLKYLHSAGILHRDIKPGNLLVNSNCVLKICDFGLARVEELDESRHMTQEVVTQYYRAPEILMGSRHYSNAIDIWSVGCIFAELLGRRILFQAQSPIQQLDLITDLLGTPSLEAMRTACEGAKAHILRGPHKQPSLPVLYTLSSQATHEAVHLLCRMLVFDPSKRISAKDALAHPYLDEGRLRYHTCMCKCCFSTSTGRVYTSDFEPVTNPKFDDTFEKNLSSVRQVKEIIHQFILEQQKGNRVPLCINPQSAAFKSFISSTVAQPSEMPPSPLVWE
Serine/threonine-protein kinase B-raf (Homo sapiens), sequence (P15056 whole entry): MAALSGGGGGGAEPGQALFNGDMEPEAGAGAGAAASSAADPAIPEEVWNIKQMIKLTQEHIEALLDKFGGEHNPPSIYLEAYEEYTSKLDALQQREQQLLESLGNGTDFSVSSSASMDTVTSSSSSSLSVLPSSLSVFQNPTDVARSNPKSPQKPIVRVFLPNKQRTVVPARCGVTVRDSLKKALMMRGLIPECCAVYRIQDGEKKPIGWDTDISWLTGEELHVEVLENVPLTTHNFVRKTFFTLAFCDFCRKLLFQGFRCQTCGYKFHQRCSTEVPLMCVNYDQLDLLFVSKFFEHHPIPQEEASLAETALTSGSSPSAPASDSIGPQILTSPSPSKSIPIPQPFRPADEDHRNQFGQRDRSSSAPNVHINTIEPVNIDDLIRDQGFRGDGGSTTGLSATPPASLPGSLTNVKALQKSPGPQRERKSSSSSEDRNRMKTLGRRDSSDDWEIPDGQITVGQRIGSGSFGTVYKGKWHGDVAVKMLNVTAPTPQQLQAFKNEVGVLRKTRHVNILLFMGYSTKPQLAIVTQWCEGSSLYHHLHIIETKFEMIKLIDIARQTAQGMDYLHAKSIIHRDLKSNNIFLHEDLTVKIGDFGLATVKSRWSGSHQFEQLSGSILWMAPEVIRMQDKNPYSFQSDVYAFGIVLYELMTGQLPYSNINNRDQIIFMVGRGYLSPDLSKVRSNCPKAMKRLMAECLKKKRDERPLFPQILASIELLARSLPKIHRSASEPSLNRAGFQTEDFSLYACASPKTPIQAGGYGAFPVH
Aurora kinase B, sequence (Q96GD4 whole entry): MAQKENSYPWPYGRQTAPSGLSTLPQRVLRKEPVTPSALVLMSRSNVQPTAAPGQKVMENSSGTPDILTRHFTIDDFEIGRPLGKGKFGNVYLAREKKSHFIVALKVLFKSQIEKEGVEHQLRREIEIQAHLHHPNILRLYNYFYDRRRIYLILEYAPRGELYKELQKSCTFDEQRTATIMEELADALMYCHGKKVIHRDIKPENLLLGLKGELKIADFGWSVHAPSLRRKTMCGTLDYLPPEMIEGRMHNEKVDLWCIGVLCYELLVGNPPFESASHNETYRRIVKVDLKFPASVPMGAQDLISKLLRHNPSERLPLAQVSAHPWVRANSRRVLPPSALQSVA
Dual specificity tyrosine-phosphorylation-regulated kinase 2 (Homo sapiens), sequence (Q92630 whole entry): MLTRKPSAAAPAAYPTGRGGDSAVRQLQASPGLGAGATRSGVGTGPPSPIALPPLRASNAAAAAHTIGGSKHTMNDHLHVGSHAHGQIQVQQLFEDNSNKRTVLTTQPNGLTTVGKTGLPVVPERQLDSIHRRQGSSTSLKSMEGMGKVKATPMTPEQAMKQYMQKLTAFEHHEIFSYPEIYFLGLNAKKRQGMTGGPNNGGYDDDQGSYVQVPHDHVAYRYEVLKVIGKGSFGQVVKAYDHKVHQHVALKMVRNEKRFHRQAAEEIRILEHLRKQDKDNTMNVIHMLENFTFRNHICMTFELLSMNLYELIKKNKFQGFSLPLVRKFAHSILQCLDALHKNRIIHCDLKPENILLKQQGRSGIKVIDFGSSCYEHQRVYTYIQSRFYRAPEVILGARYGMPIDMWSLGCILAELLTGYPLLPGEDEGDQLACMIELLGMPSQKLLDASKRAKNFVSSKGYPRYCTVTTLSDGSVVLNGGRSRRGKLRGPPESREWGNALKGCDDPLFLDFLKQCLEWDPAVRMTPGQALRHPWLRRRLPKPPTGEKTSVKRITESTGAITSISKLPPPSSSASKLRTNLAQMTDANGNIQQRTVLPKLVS
Serine/threonine-protein kinase TNNI3K (Homo sapiens), sequence (Q59H18 whole entry): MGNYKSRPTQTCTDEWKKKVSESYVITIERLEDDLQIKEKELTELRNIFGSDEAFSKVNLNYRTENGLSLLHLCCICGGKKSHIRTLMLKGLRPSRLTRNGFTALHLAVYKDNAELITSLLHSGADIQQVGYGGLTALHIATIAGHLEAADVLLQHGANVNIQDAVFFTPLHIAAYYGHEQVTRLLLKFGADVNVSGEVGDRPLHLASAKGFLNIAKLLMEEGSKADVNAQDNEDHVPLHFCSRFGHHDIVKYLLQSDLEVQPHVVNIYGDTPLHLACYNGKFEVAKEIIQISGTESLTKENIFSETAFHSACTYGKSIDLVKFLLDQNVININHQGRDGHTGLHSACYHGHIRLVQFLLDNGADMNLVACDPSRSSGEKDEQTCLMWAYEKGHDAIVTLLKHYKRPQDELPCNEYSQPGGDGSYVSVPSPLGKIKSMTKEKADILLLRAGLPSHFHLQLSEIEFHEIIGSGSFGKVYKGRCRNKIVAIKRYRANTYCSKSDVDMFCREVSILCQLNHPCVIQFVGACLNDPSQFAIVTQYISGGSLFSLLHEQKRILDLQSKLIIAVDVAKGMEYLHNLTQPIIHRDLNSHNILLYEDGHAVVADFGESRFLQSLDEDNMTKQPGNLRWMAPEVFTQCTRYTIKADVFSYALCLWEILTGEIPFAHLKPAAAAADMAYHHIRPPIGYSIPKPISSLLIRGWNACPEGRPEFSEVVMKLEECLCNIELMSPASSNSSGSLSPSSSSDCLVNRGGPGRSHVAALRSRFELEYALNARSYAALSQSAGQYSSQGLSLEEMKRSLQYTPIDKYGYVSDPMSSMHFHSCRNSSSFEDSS
Citron Rho-interacting kinase (Homo sapiens), sequence (O14578 whole entry): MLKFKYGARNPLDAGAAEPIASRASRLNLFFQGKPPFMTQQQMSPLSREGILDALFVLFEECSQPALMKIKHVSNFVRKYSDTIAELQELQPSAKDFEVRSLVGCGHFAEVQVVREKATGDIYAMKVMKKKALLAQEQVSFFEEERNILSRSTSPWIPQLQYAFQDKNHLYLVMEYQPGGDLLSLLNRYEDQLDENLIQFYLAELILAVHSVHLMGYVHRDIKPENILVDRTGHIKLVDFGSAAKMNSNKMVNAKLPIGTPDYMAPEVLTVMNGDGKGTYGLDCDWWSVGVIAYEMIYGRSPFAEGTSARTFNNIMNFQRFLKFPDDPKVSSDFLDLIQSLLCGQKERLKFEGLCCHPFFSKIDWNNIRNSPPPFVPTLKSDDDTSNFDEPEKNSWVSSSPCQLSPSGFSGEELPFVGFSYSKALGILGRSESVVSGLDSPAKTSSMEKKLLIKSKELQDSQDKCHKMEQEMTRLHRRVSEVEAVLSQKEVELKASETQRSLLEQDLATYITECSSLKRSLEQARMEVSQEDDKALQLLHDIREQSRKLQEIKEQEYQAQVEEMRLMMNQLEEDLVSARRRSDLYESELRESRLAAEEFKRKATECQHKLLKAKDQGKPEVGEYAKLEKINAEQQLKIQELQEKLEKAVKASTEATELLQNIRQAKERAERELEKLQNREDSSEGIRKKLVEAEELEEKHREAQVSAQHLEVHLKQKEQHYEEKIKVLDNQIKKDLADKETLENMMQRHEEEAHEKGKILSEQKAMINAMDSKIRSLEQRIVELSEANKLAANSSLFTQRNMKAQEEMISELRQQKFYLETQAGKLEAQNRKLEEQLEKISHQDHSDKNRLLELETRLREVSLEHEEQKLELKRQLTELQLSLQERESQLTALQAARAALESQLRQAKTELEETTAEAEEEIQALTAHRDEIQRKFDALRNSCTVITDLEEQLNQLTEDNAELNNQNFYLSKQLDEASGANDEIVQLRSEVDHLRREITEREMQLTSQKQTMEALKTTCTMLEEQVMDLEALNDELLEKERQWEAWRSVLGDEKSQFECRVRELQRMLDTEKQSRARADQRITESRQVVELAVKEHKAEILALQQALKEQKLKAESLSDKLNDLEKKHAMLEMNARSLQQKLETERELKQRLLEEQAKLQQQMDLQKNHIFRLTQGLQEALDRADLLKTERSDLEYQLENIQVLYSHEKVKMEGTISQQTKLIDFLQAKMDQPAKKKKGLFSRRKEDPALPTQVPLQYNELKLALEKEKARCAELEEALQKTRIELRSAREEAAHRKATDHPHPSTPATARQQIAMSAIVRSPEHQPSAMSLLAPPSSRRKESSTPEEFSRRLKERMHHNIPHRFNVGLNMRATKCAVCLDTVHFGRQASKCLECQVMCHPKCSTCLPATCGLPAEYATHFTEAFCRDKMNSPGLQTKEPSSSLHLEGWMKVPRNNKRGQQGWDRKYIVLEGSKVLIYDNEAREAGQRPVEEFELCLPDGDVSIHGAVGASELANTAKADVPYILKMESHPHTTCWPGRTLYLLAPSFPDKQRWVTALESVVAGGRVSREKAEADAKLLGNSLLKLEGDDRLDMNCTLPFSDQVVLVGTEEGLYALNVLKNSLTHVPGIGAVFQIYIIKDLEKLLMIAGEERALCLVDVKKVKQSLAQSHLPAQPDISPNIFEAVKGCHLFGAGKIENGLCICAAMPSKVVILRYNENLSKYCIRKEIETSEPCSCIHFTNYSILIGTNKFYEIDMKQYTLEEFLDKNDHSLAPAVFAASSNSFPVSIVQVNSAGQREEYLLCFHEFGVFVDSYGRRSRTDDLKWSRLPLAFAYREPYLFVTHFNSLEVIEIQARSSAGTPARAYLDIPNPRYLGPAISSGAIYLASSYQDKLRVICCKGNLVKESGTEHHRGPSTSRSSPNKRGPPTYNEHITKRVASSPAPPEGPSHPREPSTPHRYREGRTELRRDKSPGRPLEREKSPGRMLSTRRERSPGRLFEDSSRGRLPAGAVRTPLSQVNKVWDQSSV

Compound: CN1C(=O)c2sccc2N(C)c2nc(Nc3ccc(S(N)(=O)=O)cc3)ncc21
- Activity [1]: 45%
- inhibition (HepG2): Active
- Activity [2]: 100%
- Activity [3]: 100%
- Activity [4]: 100%
- Activity [5]: 100%
- Activity [6]: 15%
- inhibition (Homo sapiens): Active
- Activity [7]: 100%
- Activity [8]: 100%
- Activity [9]: 85%
- Tmax [10]: 4.98 min
- Activity [11]: 100%
- Activity [12]: 100%
- Activity [13]: 100%
- Activity [14]: 100%
- Activity [15]: 84%
- Activity [16]: 100%
- Activity [17]: 96%
- IC50 [18]: 38.8 nM
- Kd [19]: 35 nM
- Kd (Aurora kinase B): 40 nM
- Activity [20]: 85%
- Activity [21]: 87%
- Activity [22]: 96%
